Laboratory results published in ChEMBL document CHEMBL2034980, “N⁴-Phenyl-substituted 2-acetylpyridine thiosemicarbazones: cytotoxicity against human tumor cells, structure-activity relationship studies and investigation on the mechanism of action” (Bioorg Med Chem, 2012).
The source made the active and inactive calls.

Assays:
[1] = system: MCF7; assay: Cytotoxicity against human MCF7 cells after 48 hrs by MTT assay; type: functional, cell-based
Procedure, shortened: (§1)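 MTT assay. Cells were grown in DMEM with 10% FBS and penicillin/streptomycin at 37 °C under 5% CO2, seeded at 1–2×10^3 cells/well and treated 12 h later with 1×10^-12 to 1×10^-5 M ([…] from DMSO stock, final DMSO <0.5%) for 48 h. MTT was added at 0.5 mg mL⁻¹, formazan dissolved in DMSO and read at 570 nm. IC50 is the concentration giving 50% cytotoxicity. Quadruplicates, ≥3 independent experiments.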

[2] = (§2) Cytotoxicity against human U87 cells expressing wild-type p53 after 48 hrs by MTT assay; type: functional, cell-based, U-87MG ATCC; conditions: U-87 MG, read-out: IC50; procedure, shortened: as §1
[3] = system: U-87MG ATCC; assay: as §2; type: functional, cell-based; procedure, shortened: as §1
[4] = system: T98G; assay: Cytotoxicity against human T98G cells expressing mutant p53 after 48 hrs by MTT assay; type: functional, cell-based; procedure, shortened: as §1
[5] = Haemolytic activity in human RBC after 1 hr by photometry; type: ADME, cell-based; conditions: Erythrocyte
Procedure, shortened: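 Human EDTA blood was spun at 700xg for 10 min and the erythrocytes washed three times in cold PBS pH 7.4, then resuspended in it. Cells were incubated with varying compound concentrations for 1 h at 37 °C with shaking. After centrifugation, released haemoglobin was read at 540 nm to give the IC50. Mean ± SD, n = 4.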

[6] = system: MCF7; assay: Induction of apoptosis in human MCF7 cells assessed as irregularities in cellular shape at 1 uM after 48 hrs by DAPI staining; type: functional, cell-based
[7] = system: MCF7; assay: Induction of apoptosis in human MCF7 cells assessed as cell shrinkage at 1 uM after 48 hrs by DAPI staining; type: functional, cell-based
[8] = system: MCF7; assay: Induction of apoptosis in human MCF7 cells assessed as membrane blebbing at 1 uM after 48 hrs by DAPI staining; type: functional, cell-based
[9] = system: MCF7; assay: Induction of apoptosis in human MCF7 cells assessed as chromatin condensation at 1 uM after 48 hrs by DAPI staining; type: functional, cell-based
Procedure, shortened: (§3)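 Cells were treated at 1 μM for 48 h, washed in PBS and fixed in 70% methanol for 30 min at room temperature. They were stained with 0.4 μg mL⁻¹ DAPI for 1 h in the dark, and nuclear condensation and fragmentation were scored by fluorescence microscopy (385–410 nm).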

[10] = system: MCF7; assay: Induction of apoptosis in human MCF7 cells assessed as DNA fragmentation at 1 uM after 48 hrs by DAPI staining; type: functional, cell-based; procedure, shortened: as §3
[11] = system: T98G; assay: Induction of apoptosis in human T98G cells assessed as irregularities in cellular shape at 1 uM after 48 hrs by DAPI staining; type: functional, cell-based
[12] = system: T98G; assay: Induction of apoptosis in human T98G cells assessed as cell shrinkage at 1 uM after 48 hrs by DAPI staining; type: functional, cell-based
[13] = system: T98G; assay: Induction of apoptosis in human T98G cells assessed as membrane blebbing at 1 uM after 48 hrs […]; type: functional, cell-based
[14] = system: T98G; assay: Induction of apoptosis in human T98G cells assessed as chromatin condensation at 1 uM after 48 hrs by DAPI staining; type: functional, cell-based; procedure, shortened: as §3
[15] = system: T98G; assay: Induction of apoptosis in human T98G cells assessed as DNA fragmentation at 1 uM after 48 hrs by DAPI staining; type: functional, cell-based; procedure, shortened: as §3
[16] = system: U-87MG ATCC; assay: Induction of apoptosis in human U87 cells assessed as irregularities in cellular shape at 1 uM after 48 hrs by DAPI staining; type: functional, cell-based
[17] = system: U-87MG ATCC; assay: Induction of apoptosis in human U87 cells assessed as cell shrinkage at 1 uM after 48 hrs by DAPI staining; type: functional, cell-based
[18] = system: U-87MG ATCC; assay: Induction of apoptosis in human U87 cells assessed as membrane blebbing at 1 uM after 48 hrs by DAPI staining; type: functional, cell-based
[19] = system: U-87MG ATCC; assay: Induction of apoptosis in human U87 cells assessed as chromatin condensation at 1 uM after 48 hrs by DAPI staining; type: functional, cell-based; procedure, shortened: as §3
[20] = system: U-87MG ATCC; assay: Induction of apoptosis in human U87 cells assessed as DNA fragmentation at 1 uM after 48 hrs by DAPI staining; type: functional, cell-based; procedure, shortened: as §3
[21] = system: MCF7; assay: Induction of apoptosis in human MCF7 cells assessed as appearance of autophagolysosomes at 1 uM after 48 hrs by acridine orange/ethidium bromide staining-based microscopy; type: functional, cell-based
Procedure, shortened: (§4)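 After 48 h at 1 μM, cells were incubated for 15 min in serum-free medium containing 1 μg mL⁻¹ acridine orange and 1 μg mL⁻¹ ethidium bromide. The medium was removed and cells imaged by inverted fluorescence microscopy (530–650 nm). Green/orange nuclear patterns and acidic cytoplasmic vacuoles were scored.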

[22] = system: T98G; assay: Induction of apoptosis in human T98G cells assessed as appearance of autophagolysosomes at 1 uM after 48 hrs by acridine orange/ethidium bromide staining-based microscopy; type: functional, cell-based; procedure, shortened: as §4
[23] = system: U-87MG ATCC; assay: Induction of apoptosis in human U87 cells assessed as appearance of autophagolysosomes at 1 uM after 48 hrs by acridine orange/ethidium bromide staining-based microscopy; type: functional, cell-based; procedure, shortened: as §4
[24] = system: MCF7; assay: Induction of apoptosis in human MCF7 cells assessed as chromatin condensation at 1 uM after 48 hrs by acridine orange/ethidium bromide staining-based microscopy; type: functional, cell-based; procedure, shortened: as §4
[25] = system: T98G; assay: Induction of apoptosis in human T98G cells assessed as chromatin condensation at 1 uM after 48 hrs by acridine orange/ethidium bromide staining-based microscopy; type: functional, cell-based; procedure, shortened: as §4
[26] = system: U-87MG ATCC; assay: Induction of apoptosis in human U87 cells assessed as chromatin condensation at 1 uM after 48 hrs by acridine orange/ethidium bromide staining-based microscopy; type: functional, cell-based; procedure, shortened: as §4
[27] = species on record: Bos taurus; assay: Inhibition of bovine brain tubulin polymerization at 5 to 20 uM after 10 mins by spectrophotometry
Procedure, shortened: (§5)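 Bovine brain tubulin (10 μM; 1 mg mL⁻¹) in 0.8 M monosodium glutamate with 1% DMSO was pre-incubated with compound (four twofold dilutions) at 30 °C, then cooled to 0 °C for 10 min. GTP (0.4 mM) was added and the temperature raised to 37 °C while A350 was followed.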

[28] = system: HeLa; assay: Induction of mitotic arrest in human HeLa cells assessed as reduction in cell density by immunofluorescence staining; type: functional, cell-based
Procedure, shortened: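 HeLa cells (8000/well), collagen-coated plates, dosed within 4-6 h of seeding in quadruplicate with 10 twofold dilutions or vehicle (DMSO 0.1% final); 18 h at 37 °C, 5% CO2. Formaldehyde fixation, Hoechst 33342 nuclear stain, anti-α-tubulin/anti-phosphohistone H3 immunostaining; automated high-content imaging. Cell density from nuclear counts; EC50 read from dose-response cell density curves.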

[29] = system: HeLa; assay: Induction of mitotic arrest in human HeLa cells assessed as nuclear condensation by Hoechst 33342 staining; type: functional; conditions: read-out: MEC
Procedure, shortened: (§6)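 HeLa cells (8000/well, collagen-coated plates) were dosed in quadruplicate within 4–6 h of seeding with 10 twofold dilutions or vehicle (0.1% DMSO) for 18 h at 37 °C. Cells were fixed, stained with Hoechst 33342 and immunostained for phosphohistone H3 (Ser10) and α-tubulin, then analysed by automated imaging. Positivity threshold: mean of 28 vehicle wells +1 SD. Values reported as MDEC and EC50.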

[30] = system: HeLa; assay: Induction of mitotic arrest in human HeLa cells assessed as reduction in tubulin intensity by Hoechst 33342 staining; type: functional; conditions: read-out: MEC; procedure, shortened: as §6
[31] = system: HeLa; assay: Induction of mitotic arrest in human HeLa cells assessed as mitotic index measuring phosphohistone H3-positive cells by Hoechst 33342 staining; type: functional; conditions: read-out: MEC; procedure, shortened: as §6
[32] = species on record: Bos taurus; assay: Total inhibition of bovine brain tubulin polymerization at concentration close to compound solubility limit after 10 mins by spectrophotometry; procedure, shortened: as §5

In the case of `CC(=NNC(=S)Nc1ccc(Cl)cc1)c1ccccn1` (mixture of isomers), the Activity [1] is reported as “Dose-dependent effect”, the IC50 ([1]; MCF7, 48 h, read-out: IC50) is reported as 8.5 nM and the IC50 [2] is reported as 1.7 nM. For the same compound, the Activity [3] was “Dose-dependent effect”, the Activity [4] was “Dose-dependent effect” and the IC50 ([4]; read-out: IC50) was 5.9 nM. For the same compound, the IC50 [5] was over 10000 nM, the Activity [6] was “Active” and the Activity [7] was “Active”. For the same compound, the Activity [8] was “Active”, the Activity [9] was “Active” and the Activity [10] was “Active”. For the same compound, the Activity [11] was “Active”, the Activity [12] was “Active” and the Activity [13] was “Active”. For the same compound, the Activity [14] was “Active”, the Activity [15] was “Active” and the Activity [16] was “Active”. For the same compound, the Activity [17] was “Active”, the Activity [18] was “Active” and the Activity [19] was “Active”. The Activity [20] was “Active”, the Activity [21] was “Active” and the Activity [22] was “Active”. For the same compound, the Activity [23] was “Active”, the Activity [24] was “Active” and the Activity [25] was “Active”. For the same compound, the Activity [26] was “Active”, the inhibition [27] was “Active” and the EC50 [28] was 9200 nM. It also gave a minimal effective concentration [29] of 5.8 µM, a minimal effective concentration [30] of 3.6 µM and a minimal effective concentration [31] of over 50 µM. For the same compound, the inhibition [32] was “inactive”.
